Screening results deposited in PubChem BioAssay by The Scripps Research Institute Molecular Screening Center.
This is a sample that favours compounds with a hit; in the whole collection about 2% have one here.
MBD2 DNA inh: MBD2-methylated oligo binding inhibition | Q9UBB5 | inhibition, % at 4.4 µM | TR-FRET, MBD2 binding to methylated oligonucleotide | AID 686964 | hit rate 0.31% among 370,000; in the data active = inhibition above about 13%
ARFGAP1 inh: inhibitors of rat ARFGAP1; Q62848; Arfgap1-stimulated ARF1 GTP hydrolysis, GDP FP detection; inhibition, % at 16.5 µM; hit rate 0.26% among 360,000; AID 651572;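 active = inhibition above a per-plate limit, mean inhibition of low control wells plus 3 SD, cut at about 25% in these data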;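 also: 0% = DMSO wells with enzyme and 100% = wells lacking Arfgap1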
Target sequence (Q62848 1-136 limits assumed): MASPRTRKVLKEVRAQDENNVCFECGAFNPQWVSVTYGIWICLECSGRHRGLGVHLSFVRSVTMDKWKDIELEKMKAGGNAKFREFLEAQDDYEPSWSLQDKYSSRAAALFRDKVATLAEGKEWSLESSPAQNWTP
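System: truncated rat Arfgap1 GAP domain / Benchmarks: high control wells lacking Arfgap1, low control full reaction with DMSO / Times: compound-enzyme preincubation 20 min, reaction 120 min, detection 60 min, 25 °C / Repeats: one replicate per compound / Also added: human ARF1(Δ1-17)-GTP substrate / Measured by: Tracer-displacement fluorescence polarization with EDTA stop, 620/688 nm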
LEDGF integ inh: blocks HIV-1 LEDGF/p75-dependent DNA integration; AID 743269; hit rate 0.64% among 370,000; inhibition, % at 3.7 µM; TR-FRET IN-LEDGF/p75 DNA integration, Eu/Cy5;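 active = inhibition above the screen-wide mean plus 3 SD, cut at about 13% in these data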;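 also: signal is the Cy5 over europium emission ratio at 671 and 618 nm; 0% = plate median of compound wells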
ASAP1 GAP inh: ASAP1 ArfGAP inhibition | Q9ULH1 | ASAP1-stimulated ARF1 GTP hydrolysis, GDP FP detection | inhibition, % at 16.5 µM | hit rate 0.19% among 360,000 | AID 624377; in the data active = inhibition above about 25%;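 also: 0% = vehicle with enzyme and substrate and 100% = no enzyme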
Target sequence (Q9ULH1 325-724 limits assumed): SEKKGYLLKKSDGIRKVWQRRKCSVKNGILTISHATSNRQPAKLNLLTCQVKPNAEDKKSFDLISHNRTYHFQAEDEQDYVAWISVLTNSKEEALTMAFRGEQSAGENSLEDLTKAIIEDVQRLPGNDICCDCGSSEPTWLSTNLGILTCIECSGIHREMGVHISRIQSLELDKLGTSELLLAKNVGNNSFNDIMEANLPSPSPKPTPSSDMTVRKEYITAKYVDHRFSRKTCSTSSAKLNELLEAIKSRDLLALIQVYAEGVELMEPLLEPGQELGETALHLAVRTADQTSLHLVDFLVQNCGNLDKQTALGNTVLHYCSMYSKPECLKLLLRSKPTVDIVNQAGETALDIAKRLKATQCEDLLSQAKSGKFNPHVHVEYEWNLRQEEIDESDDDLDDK
UHRF1 binding: UHRF1 methyl-DNA binding inhibition. UHRF1 binding to methylated oligo, TR-FRET. Q96T88. hit rate 0.75% among 370,000. AID 687016. inhibition, % at 4.4 µM; in the data active = inhibition above about 21%;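 also: UHRF1 SRA domain binding a hemimethylated CpG hairpin DNA probe; 0% = median of test compound wells and 100% = reference inhibitor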
TDP2 absorb: TDP2 (human) inhibition, absorbance primary screen. recombinant TDP2, T5PNP hydrolysis, p-nitrophenol absorbance 415 nm. O95551. inhibition, % at 12.8 µM. hit rate 0.34% among 370,000;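 active = inhibition above the mean of all tested compounds plus 3 SD, set per campaign, cut at about 25% in these data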;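 also: 0% = DMSO with enzyme and 100% = buffer with substrate but no TDP2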
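Test system: Human TDP2 enzyme | Reagent: 5 mM T5PNP | Compound dosing: 12.8 µM single point, 1% DMSO | Incubation: Enzyme reaction with compound for 2 h at 37 °C | Technique: p-Nitrophenol epi absorbance | Read-out: % inhibition relative to enzyme-containing and enzyme-free wells | Benchmarks: High control without enzyme, low control DMSO plus TDP2 | Replicates: Singlicate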
Starred values were filed as active, the others as inactive; / = no result shown.

SMILES	MBD2 DNA inh	ARFGAP1 inh	LEDGF integ inh	ASAP1 GAP inh	UHRF1 binding	TDP2 absorb
Cc1cccc(NC(=O)CSc2ccc(-c3ccc4c(c3)OCO4)nn2)c1C	13	10	2	12	27*	9
CCS(=O)(=O)N1Cc2ccccc2CC1C(=O)Nc1cccc(C)c1 (centres undefined)	4	1	-11	11	50*	-1
CC(CO)NS(=O)(=O)c1cc(Cl)ccc1F (centres undefined)	12	3	-4	-7	26*	5
CCN(CC)C(=O)c1cccc(-c2csc(C(O)c3ccccc3)n2)c1 (centres undefined)	9	-4	0	-12	22*	-3
Nc1ccc(Oc2ccc(N)c([N+](=O)[O-])c2)cc1[N+](=O)[O-]	-8	8	-2	9	-3	-19
Cc1ccc(Cc2c(-c3ccco3)nc3ccc(C)cn23)cc1	4	9	5	7	24*	-11
CCOC(=O)c1cnc(Nc2nc3ccccc3o2)nc1CN1CCN(C)CC1	-3	3	18*	-8	-5	-4
O=C1OC(c2ccc(Br)cc2)=N/C1=C\c1ccco1	-7	1	10	-3	3	4
O=C(NCCCc1ccccc1)[C@H](CO)NC1(C(=O)NCCc2c[nH]c3ccccc23)CCCCC1	2	/	1	/	3	-6
N=C1/C(=C/c2ccc(Br)o2)C(=O)N=C2SC(CC(=O)N3CCCC3)=NN12	-1	9	16*	-5	15	6
CN(C)NC(=S)Nc1ccc2nc(-c3ccccn3)c(-c3ccccn3)nc2c1	0	4	0	3	7	5
O=C(CSc1cc(Cl)ccc1Cl)N/N=C/c1ccc[nH]1	-3	/	-2	/	0	6
O=C(/C=C/c1ccco1)Nc1ccc2c(c1)OCO2	2	-1	0	7	2	2
COCCN(C(=O)c1ccc2ccccc2c1)c1c(N)n(Cc2ccccc2)c(=O)[nH]c1=O	6	-10	1	1	4	-4
COc1ccc(NC2=C(NC(C)=O)C(=O)c3ccccc3C2=O)cc1	-23	21	-6	7	-19	11
CC(=O)Nc1ccc(NC(=O)C(C)OC(=O)CNS(=O)(=O)c2cccc(Cl)c2)cc1 (centres undefined)	0	5	-4	-2	52*	3
O=C1CC(c2ccc3ccccc3c2)N=C2N(Cc3ccc4c(c3)OCO4)C/C(=C/c3ccccc3)N12 (centres undefined)	-6	/	-1	/	-2	-4
C=CCN1[C@H](CC(C)C)COc2cccc(F)c2S1(=O)=O	-1	/	-4	/	0	0
C(#Cc1ccccc1)C[N+]1(CC#Cc2ccccc2)CCCCC1	-2	-16	3	4	5	6
COc1cc(/C=N/NC(=O)c2cccc([N+](=O)[O-])c2)ccc1OCc1ccccc1	-3	-13	6	8	-4	14
O=C(NCc1ccc(F)c(F)c1)C1CCC(CNS(=O)(=O)c2cccc3cccnc23)CC1 (centres undefined)	2	/	-4	/	1	2
O=C(C1CC1)N1CCc2sccc2C1c1ccc(Cl)cc1 (centres undefined)	4	3	5	-10	51*	-1
CCOc1ccc(NC(=O)c2cc(-c3ccc(Cl)cc3)nc3ccccc23)cc1	0	/	-1	/	1	-1
CN(C(=O)CCN1CCCO1)C1CCCN(Cc2ccccc2F)C1 (centres undefined)	-4	-1	3	-11	-1	-25
CCCCCNCC(=O)Nc1cc(C(F)(F)F)ccc1OCCOC	-10	5	0	-8	48*	4
SMILES	MBD2 DNA inh	ARFGAP1 inh	LEDGF integ inh	ASAP1 GAP inh	UHRF1 binding	TDP2 absorb
N#C/C(=C\C=C\c1ccccc1[N+](=O)[O-])C(=O)NCc1ccccc1	2	-5	0	-13	-3	6
Cc1cccc(C(=O)NNC(=O)c2ccc(Br)cc2)c1	11	-9	-1	13	21*	1
Cc1ccc(S(=O)(=O)N2CCCCC2)cc1NC(=O)COC(=O)C1CC1	2	9	-7	-7	0	0
N#C/C(=C\c1ccccc1[N+](=O)[O-])C(=O)NCc1ccccc1	11	12	3	-2	25*	0
Cc1cc(C)n(-c2ccc3nnc(C)n3n2)n1	7	1	-3	9	24*	5
Cc1ccc(C(=O)n2ccc3ccc(-c4ccc5ccn(Cc6ccc(C#N)cc6)c5c4)cc32)cc1	-6	/	10	/	-1	-6
COC(=O)c1ccc2nc(-c3ccc(C)cc3)c(Cc3ccc(C)cc3)n2c1	-1	2	3	-2	21*	-4
O=C(COc1cccnc1[N+](=O)[O-])NC1CCS(=O)(=O)C1 (centres undefined)	8	3	3	4	26*	-6
CCOC(=O)c1ccc(Nc2cnc3ccccc3n2)cc1	4	2	5	5	3	-15
CN(Cc1ccccc1)C(=O)C1CCC(CNS(=O)(=O)c2cccc3cccnc23)CC1 (centres undefined)	4	9	-1	-13	32*	-4
CN1[C@H](Cc2ccccc2)COc2cc(N3CCCC3)ccc2S1(=O)=O	7	/	1	/	4	-7
COc1ccc(S[C@]2(C(=O)N3CCN(C(C)=O)CC3)CC(=O)N(C(=O)/C=C/c3ccccc3)[C@@H]2c2ccc(OC)cc2)cc1	-2	/	-3	/	-1	-7
O=C1C(=O)c2ccccc2C(O)=C1c1ccccc1F	-15	-8	-4	7	-11	1
CC(C)NC(=S)Nc1ccc2cn[nH]c2c1	8	-6	1	-6	23*	-8
Cc1cccc(C)c1-n1nnnc1C1(C)CCC(=O)N1c1ccc(N2CCOCC2)cc1 (centres undefined)	12	-3	4	2	23*	11
CCS(=O)(=O)Nc1ccc2c(c1)C(=O)N(C)[C@@H]1CC[C@H](CC(=O)N3CCCCC3)O[C@H]1CO2	3	/	2	/	6	-12
Cc1cc(NS(=O)(=O)c2ccc(NC(=O)NC(C)(C(F)(F)F)C(F)(F)F)cc2)no1	9	14	-1	16	21*	-10
C[C@H](O)[C@@H]1CN2CCc3c([nH]c4ccccc34)[C@@H]2C[C@@H]1N(C)C(=O)Nc1cccc2ccccc12	-9	-5	4	-4	-9	13
COc1cc(C(=O)N2CCN(C(=O)CC(C)C)CC2)cc(OC)c1OC	9	13	-3	4	31*	0
O=c1c(O[C@H]2O[C@@H](CO)[C@H](O)[C@@H](O)[C@@H]2O)c(-c2ccc(O)cc2)oc2cc(O)cc(O)c12	4	13	-3	14	0	-8
